# Test results: the M2OR odorant receptor database
# Numbering of substitutions follows the chain as printed.
# Key:
# Conditions in all cases: stereoisomer not certain
# [1] = target: T1, OR2W1 (Homo sapiens) (UniProt Q9Y3N9)
# T1 sequence (whole entry): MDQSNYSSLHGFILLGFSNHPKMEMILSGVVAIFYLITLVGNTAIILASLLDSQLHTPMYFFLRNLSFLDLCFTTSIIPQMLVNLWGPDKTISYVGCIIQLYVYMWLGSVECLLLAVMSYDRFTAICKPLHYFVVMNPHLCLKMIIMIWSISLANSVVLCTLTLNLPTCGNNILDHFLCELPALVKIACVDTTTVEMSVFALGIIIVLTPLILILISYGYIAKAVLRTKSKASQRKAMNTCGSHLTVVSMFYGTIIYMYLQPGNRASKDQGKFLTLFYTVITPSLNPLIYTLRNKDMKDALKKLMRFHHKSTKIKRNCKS
# In short: (§1)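 Whether a receptor–molecule pair is responsive (active) rests on the original authors' judgment that its measured signal was statistically different from baseline. Pairs without that judgment are non-responsive (inactive). Sources used varied assay methods, commonly transient luciferase assays in mammalian cell lines.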
# [2] = tested on: T2, OR2W1
# T2 sequence (whole entry): T1 sequence (whole entry) with D296N
# In short: as §1
# [3] = tested on: T3, OR2W1; remark: listed apart in the source
# T3 sequence (whole entry): T1 sequence (whole entry) with M81V
# In short: as §1
# 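Note: active if original authors judged signal statistically different from baseline.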
SMILES,odorant receptor agonist call [1],odorant receptor agonist call [2],odorant receptor agonist call [3]
O=C(O)CCc1ccccc1,inactive,,
C=CC(O)CCCCC (stereo not drawn),active,active,active
CCOC(=O)CC(C)C,active,active,inactive
c1coc(CSSCc2ccco2)c1,active,active,active
CCCCCC(=O)OCC,active,active,active
CC=Cc1ccc(OC)cc1,active,active,active
C=Cc1ccc(OCCCCOc2ccc(C=C)cc2)cc1,inactive,,
CC(=O)c1ccc(C)cc1,active,active,active
C=Cc1ccc(O)c(OC)c1,inactive,,
CC1=CCC(C(C)C)C=C1 (stereo not drawn),active,active,inactive
CC(C)(S)CCOC=O,active,active,active
CCCCCCCCC=CC=O,inactive,,
CCOC(C)=O,inactive,,
CCOC(=O)CCC(C)C,active,,
CCCCCC(=O)CC(C)=O,active,,
CC(C)CCCCCCCCCCC=O,inactive,,
CCCCCC=CC=O,active,active,inactive
CCCC1CCCC(=O)O1 (stereo not drawn),active,active,inactive
COC(=O)C=Cc1ccccc1,active,active,active
O=C1Cc2ccccc2O1,inactive,,
CC(C)=CC1CC(C)CCO1 (stereo not drawn),inactive,,
CCCCCOC(=O)CCCCC,inactive,,
CCCSSSCCC,active,active,inactive
CCOC(=O)C(C)CC (stereo not drawn),active,active,inactive
CCOC(=O)C(C)C,inactive,active,inactive
CCCCC1OC(=O)CC1C (stereo not drawn),active,active,active
CCCCCC=CC=CC=O,active,active,active
CCCCCC1CCC(=O)O1 (stereo not drawn),active,active,active
CCCc1ccc(O)c(OC)c1,inactive,,
